Assay results collected from several papers.
CDK17: Cyclin-dependent kinase 17 (CDK17, Homo sapiens, UniProt Q00537)
CDK17 with cyclin Y: Cyclin-dependent kinase 17, with cyclin Y (CDK17, Homo sapiens, UniProt Q00537)

COc1ccc2cc(OCC3(C(=O)O)CN(C(=O)c4ccc(F)cc4)C3)ccc2c1  remaining binding (CDK17; cell-free assay, competition with immobilised ligand; 1 µM): 100%
Cc1ccc(C(=O)NCc2ccsc2)cc1C#Cc1cn(C(C)C)c2ncnc(N)c12  activity vs control (CDK17 with cyclin Y; enzyme activity, inhibitor; 1 µM): 104%
CCN1CCC2(CC1)NC(=O)c1c(c3ccc(Cl)c(Cl)c3n1C)C2C#N (racemic)  ΔTm (CDK17; thermal stability, DSF; 10 µM): 0 °C
Cc1ccc(C(=O)Nc2ccc(CN3CCN(C)CC3)c(C(F)(F)F)c2)cc1C#Cc1cnc2cccnn12  remaining activity (CDK17; enzyme activity, inhibitor; 23.5 nM): 7.6%
CCCCNc1ncc2c(-c3ccc(F)cc3)nn(C[C@H]3CC[C@H](N)CC3)c2n1  inhibition (CDK17; target engagement in cells, inhibitor, chemoproteomics; 20 mM): 41.7%
Cn1c2c(Cl)c(Cl)ccc2c2cc(N)[nH]c(=O)c21  ΔTm (CDK17; thermal stability, DSF; 10 µM): 0.6 °C
C[C@@H]1CCN(c2nccc(-c3cnn4ncccc34)n2)C1  remaining binding (CDK17; binding; 1 µM): 100%
O=C(N[C@H]1CCCCC/C=C\C2C[C@@]2(C(=O)O)NC(=O)[C@@H]2C[C@@H](Oc3ccncc3)CN2C1=O)OC1CCCC1 (stereo partly shown)  remaining binding (CDK17; binding, competition with immobilised ligand; 1 µM): 89%
Cn1c2c(c3ccccc31)C(C#N)C(C)(C)NC2=O (stereo not shown)  ΔTm (CDK17; thermal stability, DSF; 10 µM): 0 °C
Cc1nccc(COC(=O)N2C[C@@H]3[C@@H](CNC(=O)c4ccc5[nH]nnc5c4)[C@@H]3C2)n1  remaining binding (CDK17; cell-free assay, competition with immobilised ligand; 1 µM): 90%
O=C(Nc1cnn(-c2csc(C(=O)NC3COC3)c2)c1)Nc1c(F)cccc1Cl  remaining activity (CDK17 with cyclin Y; enzyme activity, inhibitor; 5 µM): 96%
CCC1(CC)NC(=O)c2c(c3ccc(Cl)c(Cl)c3n2C)C1C#N (stereo not shown)  ΔTm (CDK17; thermal stability, DSF; 10 µM): 0.7 °C
C[C@@H](c1cccc(C#N)c1)n1cc(Cl)cc(C(N)=O)c1=N  remaining binding (CDK17; cell-free assay, competition with immobilised ligand; 1 µM): 84%
